Test results taken from ChEMBL document CHEMBL2331135, “New selective carbonic anhydrase IX inhibitors: synthesis and pharmacological evaluation of diarylpyrazole-benzenesulfonamides” (Bioorg Med Chem, 2013).
Calls of active or inactive are those of the source. The rule behind the calls is not given here.

Experiments:
Carbonic anhydrase 9 = Carbonic anhydrase 9 (Homo sapiens, UniProt Q16790); assay: Inhibition of human carbonic anhydrase 9 preincubated for 10 mins by CO2 hydration stopped-flow assay
Homo sapiens [1] = species: Homo sapiens; assay: Selectivity ratio of Ki for human carbonic anhydrase 1 to Ki for human carbonic anhydrase 9
Outline: (§1)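 Stopped-flow CO2 hydration assay using 0.2 mM phenol red read at 557 nm, in 10 mM Hepes pH 7.5 with 0.1 M Na2SO4. Substrate was CO2-saturated water at 25 °C. Enzyme and inhibitor were preincubated 10 min at room temperature, testing at least seven inhibitor concentrations, with dilutions going down to 0.01 nM. Ki came from Lineweaver-Burk plots, triplicates averaged. The ratios are hCA I or hCA II Ki divided by hCA IX Ki.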

Homo sapiens [2] = species: Homo sapiens; assay: Selectivity ratio of Ki for human carbonic anhydrase 2 to Ki for human carbonic anhydrase 9; outline: as §1
Carbonic anhydrase 1 = Carbonic anhydrase 1 (Homo sapiens, UniProt P00915); assay: Inhibition of human carbonic anhydrase 1 preincubated for 10 mins by CO2 hydration stopped-flow assay
Carbonic anhydrase 2 = Carbonic anhydrase 2 (Homo sapiens, UniProt P00918); assay: Inhibition of human carbonic anhydrase 2 preincubated for 10 mins by CO2 hydration stopped-flow assay
MDA-MB-231 [3] = assay: Ratio of IC50 for human MDA-MB-231 cells under hypoxic condition to IC50 for human MDA-MB-231 cells under normoxic condition; assay type: functional
MDA-MB-231 [4] = assay: Cytotoxicity against human MDA-MB-231 cells after 72 hrs by MTS assay; settings: MDA-MB-231, 72 h
MDA-MB-231 [5] = assay: Potentiation of doxorubicin-induced cytotoxicity against human MDA-MB-231 cells under normoxic condition at 1 uM after 72 hrs by MTS assay; assay type: functional, cell-based
MDA-MB-231 [6] = assay: Potentiation of doxorubicin-induced cytotoxicity against human MDA-MB-231 cells under hypoxic condition at 1 uM after 72 hrs by MTS assay; assay type: functional, cell-based
Outline: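 MDA-MB-231 cells (2×10^3 per well) were seeded in DMEM with 10% FCS, buffered with 22.3 mM bicarbonate, and moved to hypoxia (1% O2, 5% CO2, N2 balance). Cells were then held 72 h at 37 °C under hypoxia. Read-out was MTS, 1 h, A492. IC50 is the doxorubicin concentration giving 50% absorbance reduction. Data come from three independent experiments, six wells each.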

Carbonic anhydrase 1, sequence (P00915 whole entry): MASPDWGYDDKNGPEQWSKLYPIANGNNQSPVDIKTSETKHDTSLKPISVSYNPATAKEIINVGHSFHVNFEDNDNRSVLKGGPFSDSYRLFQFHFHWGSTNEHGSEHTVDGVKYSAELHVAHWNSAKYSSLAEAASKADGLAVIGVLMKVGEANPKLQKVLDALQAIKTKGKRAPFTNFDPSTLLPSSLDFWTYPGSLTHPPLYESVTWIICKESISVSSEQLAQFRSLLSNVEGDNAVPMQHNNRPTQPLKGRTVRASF

SMILES	Ki (Carbonic anhydrase 9) [nM]	other results
NS(=O)(=O)c1cccc(-n2nc(CO)cc2-c2ccccc2)c1	31	–
COc1cccc(-c2cc(CO)nn2-c2ccc(S(N)(=O)=O)cc2)c1	26	–
NS(=O)(=O)c1ccc(-n2nc(CO)cc2-c2ccc3c(ccc4ccccc43)c2)cc1	1860	Ratio Ki (Homo sapiens [1]): > 5; Ratio Ki (Homo sapiens [2]): > 5; Ki (Carbonic anhydrase 1): > 10000 nM; Ki (Carbonic anhydrase 2): > 10000 nM
COc1cccc2c1C(=O)c1c(O)c3c(c(O)c1C2=O)C[C@@](O)(C(=O)CO)C[C@@H]3O[C@H]1C[C@H](N)[C@H](O)[C@H](C)O1 [DOXORUBICIN]	–	Ratio IC50 (MDA-MB-231 [3]): 3
NS(=O)(=O)c1ccc(-n2nc(-c3ccc4ccccc4c3)cc2CO)cc1	21	–
NS(=O)(=O)c1ccc(-n2nc(CO)cc2-c2ccc(Br)cc2)cc1	15	IC50 (MDA-MB-231 [4]): > 50000 nM; Activity (MDA-MB-231 [5]): inactive; Activity (MDA-MB-231 [6]): Active
COc1ccccc1-c1cc(CO)nn1-c1ccc(S(N)(=O)=O)cc1	32	–
COc1ccc2cc(-c3cc(CO)nn3-c3ccc(S(N)(=O)=O)cc3)ccc2c1	19	IC50 (MDA-MB-231 [4]): > 50000 nM; Activity (MDA-MB-231 [5]): inactive
NS(=O)(=O)c1ccc(-n2nc(CCO)cc2-c2ccccc2)cc1	23	–
NS(=O)(=O)c1ccc(-n2nc(CO)cc2-c2ccccc2)cc1	27	–
COc1ccc2cc(-c3nn(-c4ccc(S(N)(=O)=O)cc4)cc3CO)ccc2c1	48	–
NS(=O)(=O)c1ccc(-n2nc(CO)cc2-c2ccc(-c3ccccc3)cc2)cc1	27	–
NS(=O)(=O)c1ccc(-n2nc(-c3ccccc3)cc2CO)cc1	157	–
NS(=O)(=O)c1cccc(-n2nc(CO)cc2-c2ccc3ccccc3c2)c1	19	IC50 (MDA-MB-231 [4]): > 50000 nM; Activity (MDA-MB-231 [5]): inactive; Activity (MDA-MB-231 [6]): Active
NS(=O)(=O)c1ccc(-n2cc(CO)c(-c3ccccc3)n2)cc1	66	–
NS(=O)(=O)c1ccc(-n2cc(CO)c(-c3ccc4ccccc4c3)n2)cc1	49	–
N#Cc1ccc(-c2cc(CO)nn2-c2ccc(S(N)(=O)=O)cc2)cc1	27	–
NS(=O)(=O)c1ccc(-n2nc(CO)cc2-c2cccnc2)cc1	13	–
COc1ccc2cc(-c3cc(CO)nn3-c3ccc(S(N)(=O)=O)cc3)ccc2c1Br	30	–
Cc1ccc(-c2cc(CO)nn2-c2ccc(S(N)(=O)=O)cc2)cc1	–	Ratio Ki (Homo sapiens [1]): 69; Ratio Ki (Homo sapiens [2]): 8; Ki (Carbonic anhydrase 1): 1510 nM; Ki (Carbonic anhydrase 2): 176 nM
NS(=O)(=O)c1ccc(-n2nc(CO)cc2-c2ccc3ccccc3c2)cc1	17	–
COc1ccc2cc(-c3cc(CO)nn3-c3cccc(S(N)(=O)=O)c3)ccc2c1	29	–
NS(=O)(=O)c1ccc(-n2nc(CO)cc2-c2cccc3ccccc23)cc1	254	–
